According to ChEMBL document CHEMBL2010643 (Bioorg Med Chem Lett, 2012):
Activity calls are given as the source filed them. The rule behind the calls is not given here.

Tests used:
[1] = target: Ribosomal protein S6 kinase beta-1 (Homo sapiens) (UniProt P23443); assay: Inhibition of S6K1 assessed as residual activity at 1 uM relative to control
[2] = target: Tau-tubulin kinase 1 (Homo sapiens) (UniProt Q5TCY1); assay: Inhibition of TTBK1 assessed as residual activity at 1 uM relative to control
In short: (§1)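 Radioactivity-based enzymatic kinase assays run across a 124-kinase profiling panel (Dundee), reporting the remaining kinase activity relative to a control.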

[3] = target: Dual specificity protein kinase TTK (Homo sapiens) (UniProt P33981); assay: Inhibition of TTK assessed as residual activity at 1 uM relative to control; in short: as §1
[4] = target: Tyrosine-protein kinase CSK (Homo sapiens) (UniProt P41240); assay: Inhibition of CSK assessed as residual activity at 10 uM relative to control
Chain of Tyrosine-protein kinase CSK (Homo sapiens) (P41240 2-450 limits assumed): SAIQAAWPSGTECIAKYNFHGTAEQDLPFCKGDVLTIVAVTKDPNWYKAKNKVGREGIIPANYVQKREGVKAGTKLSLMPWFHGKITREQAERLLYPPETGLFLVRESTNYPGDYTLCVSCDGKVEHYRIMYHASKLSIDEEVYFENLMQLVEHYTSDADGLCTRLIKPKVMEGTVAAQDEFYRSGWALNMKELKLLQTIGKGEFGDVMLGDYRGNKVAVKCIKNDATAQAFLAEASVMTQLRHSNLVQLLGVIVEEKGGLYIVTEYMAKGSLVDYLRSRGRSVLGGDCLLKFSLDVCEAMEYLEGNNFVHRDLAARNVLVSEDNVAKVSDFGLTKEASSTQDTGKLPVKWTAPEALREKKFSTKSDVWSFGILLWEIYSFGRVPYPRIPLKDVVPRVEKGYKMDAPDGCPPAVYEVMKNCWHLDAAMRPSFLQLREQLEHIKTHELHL

[5] = target: Mitogen-activated protein kinase 15 (Homo sapiens) (UniProt Q8TD08); assay: Inhibition of ERK8 assessed as residual activity at 10 uM relative to control
[6] = target: Inhibitor of nuclear factor kappa-B kinase subunit beta (Homo sapiens) (UniProt O14920); assay: Inhibition of IKKbeta assessed as residual activity at 10 uM relative to control
[7] = target: Serine/threonine-protein kinase pim-1 (Homo sapiens) (UniProt P11309); assay: Inhibition of PIM1 assessed as residual activity at 10 uM relative to control
Chain of Serine/threonine-protein kinase pim-1 (Homo sapiens) (P11309 whole entry, looked up): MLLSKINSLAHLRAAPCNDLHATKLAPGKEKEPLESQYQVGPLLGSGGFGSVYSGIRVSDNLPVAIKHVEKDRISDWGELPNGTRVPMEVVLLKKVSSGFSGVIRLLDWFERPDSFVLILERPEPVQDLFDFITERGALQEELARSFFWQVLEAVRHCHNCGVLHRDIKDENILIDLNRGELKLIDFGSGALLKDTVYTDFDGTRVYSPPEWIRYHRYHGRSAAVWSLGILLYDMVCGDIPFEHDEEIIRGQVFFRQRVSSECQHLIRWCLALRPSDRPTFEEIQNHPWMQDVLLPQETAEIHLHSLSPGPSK

[8] = target: Serine/threonine-protein kinase pim-2 (Homo sapiens) (UniProt Q9P1W9); assay: Inhibition of PIM2 assessed as residual activity at 10 uM relative to control
[9] = target: Serine/threonine-protein kinase pim-3 (Homo sapiens) (UniProt Q86V86); assay: Inhibition of PIM3 assessed as residual activity at 10 uM relative to control
[10] = target: T1, Leucine-rich repeat serine/threonine-protein kinase 2 (Homo sapiens, UniProt Q5S007); assay: Inhibition of wild-type LRRK2 phosphorylation at Ser935 expressed in HEK293 cells after 90 mins by immunoblot analysis; format: cell-based
T1 sequence (Q5S007 whole entry): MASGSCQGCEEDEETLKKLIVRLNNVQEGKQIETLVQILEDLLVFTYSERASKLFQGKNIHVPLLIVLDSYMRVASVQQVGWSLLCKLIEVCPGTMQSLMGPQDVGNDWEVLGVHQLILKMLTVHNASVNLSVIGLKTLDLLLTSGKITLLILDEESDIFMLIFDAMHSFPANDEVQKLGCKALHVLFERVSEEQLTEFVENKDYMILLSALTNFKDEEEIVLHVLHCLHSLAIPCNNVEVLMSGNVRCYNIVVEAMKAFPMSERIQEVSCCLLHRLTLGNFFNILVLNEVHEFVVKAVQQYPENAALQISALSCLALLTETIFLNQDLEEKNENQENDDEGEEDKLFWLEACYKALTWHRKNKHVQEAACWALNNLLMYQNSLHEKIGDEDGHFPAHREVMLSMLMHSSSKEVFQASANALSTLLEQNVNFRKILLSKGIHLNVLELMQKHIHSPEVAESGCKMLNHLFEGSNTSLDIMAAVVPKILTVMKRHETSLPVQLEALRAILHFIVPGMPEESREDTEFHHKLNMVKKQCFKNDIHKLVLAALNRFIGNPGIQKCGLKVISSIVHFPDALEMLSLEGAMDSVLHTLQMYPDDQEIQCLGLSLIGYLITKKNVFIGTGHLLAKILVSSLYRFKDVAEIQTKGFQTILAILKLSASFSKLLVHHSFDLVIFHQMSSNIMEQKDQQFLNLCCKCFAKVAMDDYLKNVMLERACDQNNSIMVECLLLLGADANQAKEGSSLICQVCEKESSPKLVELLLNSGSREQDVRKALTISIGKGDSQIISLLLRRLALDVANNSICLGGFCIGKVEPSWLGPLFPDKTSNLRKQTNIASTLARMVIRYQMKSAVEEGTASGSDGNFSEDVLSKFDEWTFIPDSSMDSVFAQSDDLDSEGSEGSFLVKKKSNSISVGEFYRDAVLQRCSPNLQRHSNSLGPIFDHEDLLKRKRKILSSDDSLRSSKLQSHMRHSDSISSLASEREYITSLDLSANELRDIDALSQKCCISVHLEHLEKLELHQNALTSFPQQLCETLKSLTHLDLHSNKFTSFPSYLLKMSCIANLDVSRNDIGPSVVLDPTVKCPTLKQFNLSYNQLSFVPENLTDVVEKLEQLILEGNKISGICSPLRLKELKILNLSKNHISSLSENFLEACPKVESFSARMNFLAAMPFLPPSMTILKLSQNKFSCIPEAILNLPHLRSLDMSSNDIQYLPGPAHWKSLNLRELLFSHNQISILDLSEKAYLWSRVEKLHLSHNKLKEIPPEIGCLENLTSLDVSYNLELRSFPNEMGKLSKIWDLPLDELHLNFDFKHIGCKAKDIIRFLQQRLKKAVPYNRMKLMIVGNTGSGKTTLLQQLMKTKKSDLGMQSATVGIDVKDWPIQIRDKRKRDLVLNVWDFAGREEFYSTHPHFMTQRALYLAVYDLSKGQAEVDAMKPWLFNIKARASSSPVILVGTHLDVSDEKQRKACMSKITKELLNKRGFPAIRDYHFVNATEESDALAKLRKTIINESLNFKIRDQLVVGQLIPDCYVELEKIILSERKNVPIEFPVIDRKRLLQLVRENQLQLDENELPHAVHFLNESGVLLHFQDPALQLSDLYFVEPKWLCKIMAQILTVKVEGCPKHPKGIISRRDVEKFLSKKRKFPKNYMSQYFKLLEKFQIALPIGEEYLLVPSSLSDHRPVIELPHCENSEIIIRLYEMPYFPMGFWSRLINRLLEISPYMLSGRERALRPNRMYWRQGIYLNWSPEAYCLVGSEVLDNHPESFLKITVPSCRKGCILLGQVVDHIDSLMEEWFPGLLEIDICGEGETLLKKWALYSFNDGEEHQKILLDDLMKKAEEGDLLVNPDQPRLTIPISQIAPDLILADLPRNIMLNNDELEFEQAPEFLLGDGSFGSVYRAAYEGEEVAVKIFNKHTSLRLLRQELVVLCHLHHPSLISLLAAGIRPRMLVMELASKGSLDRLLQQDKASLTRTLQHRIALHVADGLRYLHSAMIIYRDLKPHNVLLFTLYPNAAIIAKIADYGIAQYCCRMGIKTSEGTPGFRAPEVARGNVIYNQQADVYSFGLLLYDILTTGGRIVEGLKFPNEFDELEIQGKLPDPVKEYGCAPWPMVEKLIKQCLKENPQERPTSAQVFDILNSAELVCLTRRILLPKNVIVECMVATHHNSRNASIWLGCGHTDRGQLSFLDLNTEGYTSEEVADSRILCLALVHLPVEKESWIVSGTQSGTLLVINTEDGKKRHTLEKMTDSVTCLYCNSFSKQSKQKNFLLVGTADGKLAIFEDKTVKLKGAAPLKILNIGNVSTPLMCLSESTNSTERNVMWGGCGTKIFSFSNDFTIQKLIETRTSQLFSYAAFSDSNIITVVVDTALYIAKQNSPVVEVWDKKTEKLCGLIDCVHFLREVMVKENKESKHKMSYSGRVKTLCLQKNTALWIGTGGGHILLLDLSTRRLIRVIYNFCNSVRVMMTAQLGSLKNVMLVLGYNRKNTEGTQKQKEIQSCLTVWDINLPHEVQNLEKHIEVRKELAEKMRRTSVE
In short: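 HEK293 cells stably expressing wild-type GFP-LRRK2 exposed to DMSO or increasing inhibitor concentrations for 90 min. Lysates immunoblotted for LRRK2 phosphorylated at Ser910 and Ser935 and for total LRRK2.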

[11] = test system: Leucine-rich repeat serine/threonine-protein kinase 2 (Homo sapiens), Q5S007 [A2016T]; assay: Inhibition of LRRK2 A2016T mutant phosphorylation at Ser910 expressed in HEK293 cells at 1 to 3 uM after 90 mins by immunoblot analysis; format: cell-based
[12] = target: T1, Leucine-rich repeat serine/threonine-protein kinase 2; assay: Inhibition of wild type LRRK2 phosphorylation at Ser910 in human lymphoblastoid cells at 0.03 to 3 uM after 90 mins by Western blot analysis; format: cell-based
[13] = target: T1, Leucine-rich repeat serine/threonine-protein kinase 2; assay: Inhibition of wild type LRRK2 phosphorylation at Ser935 in human lymphoblastoid cells at 0.03 to 3 uM after 90 mins by Western blot analysis; format: cell-based
Brain = assay: AUClast in Swiss albino mouse brain at 1 mg/kg, iv; format: ADME, organism-based; design: time 0 - last, dose 1 mg/kg, route intravenous; conditions: in vivo
In short: (§2)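 Male Swiss Albino mice were given a single dose, either intravenous at 1 mg/kg or oral at 10 mg/kg. AUClast was measured in plasma and in brain. Half-life, plasma clearance, volume of distribution and oral bioavailability were derived from the plasma data.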

[14] = Half life in Swiss albino mouse at 1 mg/kg, iv; format: ADME, organism-based; design: dose 1 mg/kg, route intravenous; conditions: in vivo; in short: as §2
[15] = target: MAP kinase-activated protein kinase 5 (Homo sapiens) (UniProt Q8IW41); assay: Inhibition of PRAK assessed as residual activity at 10 uM relative to control
Chain of MAP kinase-activated protein kinase 5 (Homo sapiens) (Q8IW41 whole entry): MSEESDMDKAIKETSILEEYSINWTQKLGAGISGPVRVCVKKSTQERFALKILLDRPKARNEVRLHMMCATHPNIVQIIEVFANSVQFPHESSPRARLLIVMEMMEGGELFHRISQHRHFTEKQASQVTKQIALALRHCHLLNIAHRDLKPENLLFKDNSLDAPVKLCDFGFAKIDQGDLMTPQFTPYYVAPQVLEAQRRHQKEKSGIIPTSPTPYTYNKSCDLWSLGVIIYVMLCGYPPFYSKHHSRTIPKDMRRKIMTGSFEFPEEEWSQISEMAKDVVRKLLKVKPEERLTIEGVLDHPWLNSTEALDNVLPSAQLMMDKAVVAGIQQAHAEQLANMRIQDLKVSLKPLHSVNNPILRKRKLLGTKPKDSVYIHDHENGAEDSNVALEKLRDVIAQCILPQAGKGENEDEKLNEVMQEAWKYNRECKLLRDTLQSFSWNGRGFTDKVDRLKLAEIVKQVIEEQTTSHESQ

[16] = target: Angiopoietin-1 receptor (Homo sapiens) (UniProt Q02763); assay: Inhibition of TIE2 assessed as residual activity at 10 uM relative to control; in short: as §1
[17] = target: Calcium/calmodulin-dependent protein kinase kinase 2 (Homo sapiens) (UniProt Q96RR4); assay: Inhibition of CAMKKb assessed as residual activity at 1 uM relative to control
Chain of Calcium/calmodulin-dependent protein kinase kinase 2 (Homo sapiens) (Q96RR4 2-588 limits assumed): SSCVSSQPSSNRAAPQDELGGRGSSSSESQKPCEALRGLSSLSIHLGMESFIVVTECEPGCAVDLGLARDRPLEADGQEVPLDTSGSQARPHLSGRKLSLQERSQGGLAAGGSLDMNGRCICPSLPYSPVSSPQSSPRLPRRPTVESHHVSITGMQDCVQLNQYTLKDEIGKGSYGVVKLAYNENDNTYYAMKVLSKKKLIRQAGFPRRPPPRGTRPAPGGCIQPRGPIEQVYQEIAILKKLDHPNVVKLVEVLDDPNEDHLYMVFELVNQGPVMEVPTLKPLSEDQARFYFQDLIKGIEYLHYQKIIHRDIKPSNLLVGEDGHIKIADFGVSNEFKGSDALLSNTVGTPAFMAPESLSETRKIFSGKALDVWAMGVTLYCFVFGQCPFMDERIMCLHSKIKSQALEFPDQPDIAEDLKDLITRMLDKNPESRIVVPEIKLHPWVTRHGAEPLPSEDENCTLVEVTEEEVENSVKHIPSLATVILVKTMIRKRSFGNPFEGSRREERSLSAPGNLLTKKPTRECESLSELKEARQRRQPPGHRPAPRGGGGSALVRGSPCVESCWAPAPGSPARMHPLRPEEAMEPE
In short: (§3)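 Standard radioactivity-based enzymatic assays were run across a 124-kinase panel (Dundee profiling), with compound at 1 µM. Kinase activity was expressed relative to control.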

[18] = target: Cyclin-dependent kinase 2/cyclin A (Homo sapiens) (UniProt P24941+P20248+P78396); assay: Inhibition of CDK2-Cyclin A assessed as residual activity at 1 uM relative to control; format: protein-complex assay; in short: as §3
[19] = target: Tyrosine-protein kinase CSK (Homo sapiens) (UniProt P41240); assay: Inhibition of CSK assessed as residual activity at 1 uM relative to control; in short: as §3
Mus musculus [20] = assay: Inhibition of LRRK2 phosphorylation at Ser910 in C57BL/6 mouse kidney at 50 mg/kg, po administered for 8 hrs followed by 2 hrs dosing; format: functional, organism-based; design: dose 50 mg/kg
In short: (§4)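 Mice were dosed by oral gavage at 10 or 50 mg/kg. Brain, spleen and kidney were collected. Endogenous LRRK2 was resolved by SDS–PAGE and blotted with phospho-specific antibodies to Ser910 and Ser935 and with an antibody to total LRRK2.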

Mus musculus [21] = assay: Inhibition of LRRK2 phosphorylation at Ser935 in C57BL/6 mouse brain at 10 to 50 mg/kg, po administered for 8 hrs followed by 2 hrs dosing; format: functional, organism-based; in short: as §4
[22] = target: Calcium/calmodulin-dependent protein kinase kinase 2 (Homo sapiens) (UniProt Q96RR4); assay: Inhibition of CAMKKb assessed as residual activity at 10 uM relative to control
[23] = target: Eukaryotic translation initiation factor 2-alpha kinase 3 (Homo sapiens) (UniProt Q9NZJ5); assay: Inhibition of EIF2AK3 assessed as residual activity at 1 uM relative to control; in short: as §3
[24] = target: Ephrin type-A receptor 2 (Homo sapiens) (UniProt P29317); assay: Inhibition of EPH-A2 assessed as residual activity at 1 uM relative to control; in short: as §3
[25] = target: Ephrin type-B receptor 1 (Homo sapiens) (UniProt P54762); assay: Inhibition of EPH-B1 assessed as residual activity at 1 uM relative to control; in short: as §3
[26] = target: Receptor tyrosine-protein kinase erbB-4 (Homo sapiens) (UniProt Q15303); assay: Inhibition of HER4 assessed as residual activity at 1 uM relative to control; in short: as §3
[27] = target: Dual specificity mitogen-activated protein kinase kinase 1 (Homo sapiens) (UniProt Q02750); assay: Inhibition of MKK1 assessed as residual activity at 1 uM relative to control
Chain of Dual specificity mitogen-activated protein kinase kinase 1 (Homo sapiens) (Q02750 whole entry): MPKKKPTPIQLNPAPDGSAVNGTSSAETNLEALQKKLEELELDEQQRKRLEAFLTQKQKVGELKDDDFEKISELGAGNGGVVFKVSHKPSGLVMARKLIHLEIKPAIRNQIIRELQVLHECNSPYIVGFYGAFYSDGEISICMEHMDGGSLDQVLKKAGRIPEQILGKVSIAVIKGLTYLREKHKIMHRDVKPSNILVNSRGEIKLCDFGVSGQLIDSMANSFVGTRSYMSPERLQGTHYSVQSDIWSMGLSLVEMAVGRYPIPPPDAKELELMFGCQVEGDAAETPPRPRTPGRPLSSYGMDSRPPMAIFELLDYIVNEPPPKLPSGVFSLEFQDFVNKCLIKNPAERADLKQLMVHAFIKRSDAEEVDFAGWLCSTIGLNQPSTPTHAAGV

[28] = target: MAP kinase-interacting serine/threonine-protein kinase 2 (Homo sapiens) (UniProt Q9HBH9); assay: Inhibition of MNK2 assessed as residual activity at 1 uM relative to control
[29] = target: Serine/threonine-protein kinase 16 (Homo sapiens) (UniProt O75716); assay: Inhibition of MPSK1 assessed as residual activity at 1 uM relative to control
[30] = target: Serine/threonine-protein kinase 26 (Homo sapiens) (UniProt Q9P289); assay: Inhibition of MST4 assessed as residual activity at 1 uM relative to control
[31] = target: Mitogen-activated protein kinase 14 (Homo sapiens) (UniProt Q16539); assay: Inhibition of p38alpha MAPK assessed as residual activity at 1 uM relative to control; in short: as §1
[32] = target: Serine/threonine-protein kinase pim-3 (Homo sapiens) (UniProt Q86V86); assay: Inhibition of PIM3 assessed as residual activity at 1 uM relative to control
[33] = target: MAP kinase-activated protein kinase 5 (Homo sapiens) (UniProt Q8IW41); assay: Inhibition of PRAK assessed as residual activity at 1 uM relative to control
[34] = target: Receptor-interacting serine/threonine-protein kinase 2 (Homo sapiens) (UniProt O43353); assay: Inhibition of RIPK2 assessed as residual activity at 1 uM relative to control

- Activity [1]: 99%
- Activity [2]: 88%
- Activity [3]: 73%
- Activity [4]: 33%
- Activity [6]: 107%
- Activity [7]: 101%
- Activity [8]: 107%
- Activity [9]: 104%
- inhibition [10]: Dose-dependent effect
- inhibition [11]: Active
- inhibition [12]: Active
- inhibition [13]: Active
- AUClast (Brain): 1318 ng·h/mL
- half-life [14]: 11.3 h
- Activity [15]: 110%
- Activity [16]: 5%
- Activity [17]: 9%
- Activity [18]: 68%
- Activity [19]: 77%
- Activity [22]: 5%
- Activity [23]: 101%
- Activity [24]: 70%
- Activity [25]: 50%
- Activity [26]: 36%
- Activity [27]: 91%
- Activity [28]: 101%
- Activity [29]: 102%
- Activity [30]: 92%
- Activity [31]: 88%
- Activity [32]: 106%
- Activity [33]: 101%
- Activity [34]: 94%
Structure (SMILES): COc1cc(N2CCC(N3CCN(C)CC3)CC2)ccc1Nc1ncc(Cl)c(Nc2ccccc2S(=O)(=O)C(C)C)n1 [TAE-684]
- Activity [5]: 26%
- inhibition (Mus musculus [20]): Active
- inhibition (Mus musculus [21]): inactive
